Experimental findings from ChEMBL document CHEMBL4513216, “Probing the Open Global Health Chemical Diversity Library for Multistage-Active Starting Points for Next-Generation Antimalarials” (ACS Infect Dis, 2020) are described below.

A short description of the data set: Toxicity liver stage against HepG2, at 10uM. Details: test concentration 10 uM, cell line HepG2-A16-CD81EGFP. Type of data set: cell-based. The following applies: human, HepG2-A16-CD81EGFP cells; read-out: INHIBITION
The essentials:
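Uninfected HepG2-A16-CD81EGFP cells, 3 × 10^3 per well, 1536-well, plated on prespotted compound at 10 μM final, parasite-free screening media added to match infected plates; puromycin 10 μM positive, DMSO 0.5% negative; run in parallel with 48 h PbLuc assay at 37 °C, 5% CO2; viability by CellTiter-Glo luminescence, normalized to controls.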

Turning to `Cc1cnc(C(=O)N2Cc3cc(Cl)ccc3OC3(CCOCC3)C2)cn1`, the cytotoxicity at 10 µM was -37.9%.
With `COC(=O)N1CCCC(NC(=O)NCc2nc(C)cs2)C1` (centres undefined), the cytotoxicity at 10 µM is 7.25%.
The figure for `Cc1ccc(C(=O)Nc2c(C(=O)N(C)C)nn(C)c2C)cc1C` is 11.8%.
In the case of `CCOC(=O)[C@]12CCCN(Cc3ccco3)C[C@H]1CN(S(C)(=O)=O)C2`, the cytotoxicity at 10 µM was 6.86%.
Consider `CC(CNC(=O)NCc1ccc2c(c1)OCO2)CC1(C)OCCO1` (centres undefined), for which the cytotoxicity at 10 µM was -6.78%.
Regarding `Fc1cccc(-c2nccnc2C2CCCNC2)c1` (centres undefined), the cytotoxicity at 10 µM is -16.5%.
`CCC(CC)C(=O)c1c[nH]c(C(=O)N2CCN(c3ccccc3)CC2)c1`: the cytotoxicity at 10 µM came out at 14.7%.
Take `Cc1ccc(C(=O)Cc2c(Cl)nc3n(C)c(=O)n(C)c(=O)n23)cc1`: the cytotoxicity at 10 µM was -3.96%.
In the case of `Cc1ccoc1C(=O)NC1CCN(Cc2ccccc2F)CC1`, the cytotoxicity at 10 µM was -14.1%.
Take `COCCNC(=O)c1ccoc1CN1c2ccccc2CC1C` (centres undefined): the cytotoxicity at 10 µM came out at 5.41%.
The figure for `c1cnc(-c2nc(CN3CCC(c4ccn[nH]4)CC3)cs2)nc1` is -2.97%; for `CCC1=N[C@@]2(CC[C@@H]3CN(CC4CC4)C[C@@H]32)C(=O)N1C` it is 0.153%.
Regarding `Cc1nc(C)n(CC2CCCN2CC(=O)Nc2ccnn2C(C)C)n1` (centres undefined), the cytotoxicity at 10 µM is -14%.
Consider `CN1CCN(c2ccnc3c(F)cc(Br)cc23)CC1`, for which the cytotoxicity at 10 µM came out at 27.2%.
As to `CC(Cc1ccco1)NS(=O)(=O)N1CCCCCC1` (centres undefined), the cytotoxicity at 10 µM amounted to 2.29%.
Turning to `O=C(c1ccc(O)nc1)N1CCN(C(=O)c2ccc(F)cc2F)CC1`, the cytotoxicity at 10 µM is -1.35%.
The figure for `C[C@@H]1CN(C2(C(=O)N3CCNCC3)Cc3ccccc3C2)C[C@H](C)O1` is -4.17%; for `O=c1c2sccc2nc2n1CCN(Cc1ccccc1C(F)(F)F)CC2` it is -9.31%; for `Cc1oncc1C(=O)N1CC[C@H]2[C@@H]1CCC(=O)N2CC1CCOCC1` it is 4.33%.
As for `CN(C)S(=O)(=O)N1CCCC(c2cccc(Cc3ccccc3F)n2)C1` (centres undefined), the cytotoxicity at 10 µM came out at 40.4%.
As for `O=C(NCC1(O)CCOc2ccccc21)Nc1ccccc1` (centres undefined), the figure is -4.2%; as for `COCCN(C/C=C/c1ccccc1)Cc1[nH]cnc1C`, 10.3%.
For the compound `CCc1cc2cc(OC)c(OC)cc2nc1SCCN1CCCCC1`, the cytotoxicity at 10 µM was -4.82%.
`Cc1ncc(CN(C)C(=O)Nc2cccc(N3CCNC3=O)c2)s1`: the cytotoxicity at 10 µM turned out to be 9.97%.
As to `CN(C)C(=O)CN1CCC2(C1)CN(CC1CCOC1)C2` (centres undefined), the cytotoxicity at 10 µM amounted to 8.43%.
As for `CCN(Cc1cccc2c1OCO2)C(=O)C(C)c1cccnc1` (centres undefined), the cytotoxicity at 10 µM was -4.84%.
`CSCc1ccc(N2CCN(c3ccc(Cl)cn3)CC2)nc1`: the cytotoxicity at 10 µM was -9.64%.
As for `OC(CNCCn1cccn1)c1ccc(Br)cc1` (centres undefined), the cytotoxicity at 10 µM was -19.9%.
As to `Cc1c(C)n(CC(O)CN2CCN(CCO)CC2)c2c(Cl)cccc12` (centres undefined), the cytotoxicity at 10 µM was -12.9%.
With `COCc1csc(NC(=O)NCc2ccccn2)n1`, the cytotoxicity at 10 µM is 11.3%.
For `C[C@@H]1CN(C(=O)c2cnc(C3CC3)nc2)CC[C@@]1(O)C1CCOCC1`, the cytotoxicity at 10 µM is -13.9%.
As for `O=C(CC1CC1)N1C[C@@H]2CN(c3ccccc3)C(=O)[C@@H]2C1`, the cytotoxicity at 10 µM was -1.48%.
With `Cc1ccc(-c2nc(CNCC3CN(C)CCO3)co2)c(C)c1` (centres undefined), the cytotoxicity at 10 µM was -16.4%.
`CCCc1nc(CN2CCOC(Cn3cncn3)C2)cs1` (centres undefined): the cytotoxicity at 10 µM was -8.44%.
For `FC(F)(F)Oc1cccc(CNC[C@H]2Cn3ccnc3CO2)c1`, the cytotoxicity at 10 µM was 2.21%.
For the compound `O=C(Cc1noc(C(=O)NCC2CC2)n1)Nc1cccc(C(F)(F)F)c1`, the cytotoxicity at 10 µM is 8.13%.
For the compound `COCCCNC(=O)Nc1ccc(OCc2noc(C3CC3)n2)cc1`, the cytotoxicity at 10 µM worked out at 7.04%.
For the compound `CCc1ncc2c(n1)CN(Cc1nnc(CC)o1)CC2`, the cytotoxicity at 10 µM was -8.8%.
For `COC1(CNC(=O)NCCc2ccccc2)CCSC1` (centres undefined), the cytotoxicity at 10 µM was -12.6%.
